Laboratory results published in ChEMBL document CHEMBL1152239, “Development of mitochondria-targeted derivatives of resveratrol” (Bioorg Med Chem Lett, 2008).
Active and inactive are the calls of the source. The rule behind the calls is not given here.

What was measured:
[1] = Solubility in water; format: physicochemical
[2] = system: C26; assay: Cytotoxicity against mouse C26 cells at 5 uM by tetrazolium salt reduction assay; format: functional, cell-based
Procedure, shortened: (§1)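 MTT (tetrazolium salt reduction) read-out after cells grew for 3 days with the compound present, tested at 1 and 5 µM. Cell lines were C-26 mouse colon tumor cells and fast- and slow-growing non-tumoral mouse embryonic fibroblasts. Each measurement was run in quadruplicate and reported as average ± s.d.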

[3] = system: MEF; assay: Cytotoxicity against fast-growing MEF at 5 uM by tetrazolium salt reduction assay; format: functional, cell-based; conditions: Mus musculus; procedure, shortened: as §1
[4] = system: MEF; assay: Cytotoxicity against slow-growing MEF at 5 uM by tetrazolium salt reduction assay; format: cell-based; conditions: mouse; procedure, shortened: as §1
[5] = system: HCT-116; assay: Drug uptake in human HCT116 cells at 10 uM after 25 mins by fluorescence microscopic method; format: ADME, cell-based; conditions: hct-116, 25 min
Procedure, shortened: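 Cultured HCT116 cells were imaged by fluorescence microscopy with excitation at 340 nm, just before compound addition and 25 min after it. Protonophore FCCP was then added and cells were imaged again 10 min later to check that the signal depends on membrane potential.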

[6] = Drug uptake in rat liver mitochondria at 0.5 uM measured by TPP+ sensitive electrode; format: ADME; conditions: in vitro

| solubility [1] | Activity [5] | Activity [6] | SMILES | Activity [2] | Activity [3] | Activity [4] |
| --- | --- | --- | --- | --- | --- | --- |
| 31.2 µM | Active | – | Oc1cc(O)cc(/C=C/c2ccc(OCCCC[P+](c3ccccc3)(c3ccccc3)c3ccccc3)cc2)c1.[I-] | Active | Active | Not Active |
| 97 µM | Active | Active | CC(=O)Oc1cc(/C=C/c2ccc(OCCCC[P+](c3ccccc3)(c3ccccc3)c3ccccc3)cc2)cc(OC(C)=O)c1.[I-] | Active | Active | Not Active |
